Data set [1] is described as follows: melting temperature; fluorescence melt of hairpins on a sequencing array, two-state fit, raised by 9.35 °C to match UV melts. The conditions noted are these: sodium 0.088 M. The gist of the method:
(§1)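 Folding enthalpy and melting temperature come from bootstrapped two-state fits to Cy3 fluorescence of library hairpins carrying annealed Cy3 and quencher oligos on a sequenced MiSeq flow cell. Imaging was done in 50 mM Na-HEPES pH 8.0, 25 mM NaCl, stepping by 2.5 °C up to 60 °C, and signals were normalised to pre-quench Cy3 and to control constructs. Results of four replicates were combined by inverse variance, and fitted temperatures were raised by 9.35 °C to match UV melts.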

Data set [2] in a line: folding enthalpy; higher = less favourable; fluorescence melt of hairpins on a sequencing array, two-state fit. The conditions noted are these: sodium 0.088 M. The gist of the method:
as §1

For the sequence GCGTAGCGAAAGCATCGC (((..((....))..))), the Tm in data set [1] is 55.1 °C. In addition, the folding enthalpy in data set [2] was -15.4 kcal/mol.

GCGTAGCGAAAGCCACGC ((((.((....)).)))): the Tm in data set [1] was determined as 60.1 °C. For the same sequence, in data set [2], the folding enthalpy is -18.7 kcal/mol.

Take GCGTAGCGAAAGCTATGC ((.((((....)))).)): the Tm in data set [1] turned out to be 62.4 °C. Also, the folding enthalpy in data set [2] is -18 kcal/mol.

Consider GCGTAGCGAAAGCTGGGC ((..(((....)))..)), for which the Tm in data set [1] worked out at 49.3 °C. In data set [2], the folding enthalpy is -12.1 kcal/mol.

For GCGTAGCGAAAGCTTTGC ((..(((....)))..)), in data set [1], the Tm amounted to 42.9 °C. In addition, the folding enthalpy in data set [2] was -7.28 kcal/mol.

In the case of GCGTAGGAACGC ((((....)))), the Tm in data set [1] amounted to 49.2 °C. In addition, in data set [2], the folding enthalpy is -16.3 kcal/mol.

On to GCGTAGGCGAAAGCCCGC (((..(((....)))))), for which, in data set [1], the Tm was 61.9 °C. In addition, the folding enthalpy in data set [2] was -19.7 kcal/mol.

On to GCGTAGGGAAACCCACGC ((((.((....)).)))), for which the Tm in data set [1] is 54.3 °C. The folding enthalpy in data set [2] was -37.3 kcal/mol.

As for GCGTAGGGAAACCTACAC (.(((((....))))).), in data set [1], the Tm stood at 40.8 °C. In addition, the folding enthalpy in data set [2] was -14.5 kcal/mol.

On to GCGTAGGTACGC ((((....)))), for which the Tm in data set [1] is 52.8 °C. In data set [2], the folding enthalpy was -20.3 kcal/mol.

As to GCGTATAAACGC ((((....)))), the Tm in data set [1] turned out to be 50.4 °C. For the same sequence, the folding enthalpy in data set [2] is -19.7 kcal/mol.

Turning to GCGTATCACGC ((((...)))), the Tm in data set [1] is 56.9 °C. For the same sequence, in data set [2], the folding enthalpy was -34.2 kcal/mol.

For the sequence GCGTATGAAAATACGC ((((((....)))))), the Tm in data set [1] amounted to 63 °C. Also, the folding enthalpy in data set [2] is -36 kcal/mol.

As to GCGTATGGAAACATATGC ((.((((....)))).)), the Tm in data set [1] stood at 47.8 °C. Moreover, the folding enthalpy in data set [2] was -46.8 kcal/mol.

In the case of GCGTATGGAAACATGTGC ((..(((....)))..)), in data set [1], the Tm came to 38.8 °C. Further, the folding enthalpy in data set [2] was -11.6 kcal/mol.

For GCGTATTACGC ((((...)))), the Tm in data set [1] was 54 °C. The folding enthalpy in data set [2] was -25 kcal/mol.

For GCGTATTCACGC ((((....)))), the Tm in data set [1] came out at 53 °C. Moreover, in data set [2], the folding enthalpy is -25.6 kcal/mol.

GCGTCAGAACGC ((((....)))): the Tm in data set [1] turned out to be 52 °C. For the same sequence, the folding enthalpy in data set [2] was -23.6 kcal/mol.

GCGTCAGCACGC ((((....)))): in data set [1], the Tm came to 61.9 °C. In data set [2], the folding enthalpy is -8.99 kcal/mol.

GCGTCAGGAAACCGACAC (.(((.(....).))).): the Tm in data set [1] worked out at 27.4 °C. Further, in data set [2], the folding enthalpy was -16 kcal/mol.

Take GCGTCAGGAAACCGACGC (((((.(....).))))): the Tm in data set [1] turned out to be 58.6 °C. For the same sequence, the folding enthalpy in data set [2] was -32.9 kcal/mol.

Take GCGTCAGGACGC ((((....)))): the Tm in data set [1] was found to be 56.5 °C. Moreover, the folding enthalpy in data set [2] was -26 kcal/mol.

Regarding GCGTCATCACGC ((((....)))), in data set [1], the Tm is 50.4 °C. In addition, the folding enthalpy in data set [2] was -22.5 kcal/mol.

In the case of GCGTCCACACGC ((((....)))), in data set [1], the Tm turned out to be 52.4 °C. Besides, in data set [2], the folding enthalpy is -27.1 kcal/mol.

For GCGTCCACGAAAGTGCGC (((..(((....)))))), the Tm in data set [1] was 48.6 °C. In addition, the folding enthalpy in data set [2] was -23.3 kcal/mol.

For the sequence GCGTCCGAAAGGAACCGC ((((((....)))..))), in data set [1], the Tm worked out at 48.5 °C. Further, in data set [2], the folding enthalpy was -20.3 kcal/mol.

GCGTCCGAAAGGAGTCGC ((((((....)))..))): the Tm in data set [1] was 49.5 °C. In data set [2], the folding enthalpy was -22.9 kcal/mol.

In the case of GCGTCCGAAAGGATCCGC ((((((....)))..))), in data set [1], the Tm came out at 44.7 °C. Further, the folding enthalpy in data set [2] was -21.2 kcal/mol.

Take GCGTCCGAACGC ((((....)))): the Tm in data set [1] worked out at 53.2 °C. In addition, in data set [2], the folding enthalpy is -21.8 kcal/mol.

Consider GCGTCCGGAAACGGACAC (.(((((....))))).), for which, in data set [1], the Tm amounted to 51 °C. Besides, the folding enthalpy in data set [2] was -11.2 kcal/mol.

With GCGTCCGGACGC ((((....)))), the Tm in data set [1] stood at 60.3 °C. Further, in data set [2], the folding enthalpy was -40.9 kcal/mol.

Take GCGTCCTCGAAAGAGCGC (((..(((....)))))): the Tm in data set [1] was 48.4 °C. Further, in data set [2], the folding enthalpy was -24.9 kcal/mol.

As to GCGTCGCCACGC ((((....)))), the Tm in data set [1] stood at 53.7 °C. Moreover, the folding enthalpy in data set [2] was -15.9 kcal/mol.

Take GCGTCGCGAAAGCCACGC ((((.((....)).)))): the Tm in data set [1] is 64 °C. Further, the folding enthalpy in data set [2] is -31.1 kcal/mol.

For GCGTCGCGAAAGCCGCGC (((..((....))..))), the Tm in data set [1] amounted to 66 °C. Also, the folding enthalpy in data set [2] was -29.7 kcal/mol.

For GCGTCGCGAAAGCTAAGC ((.(.((....)).).)), in data set [1], the Tm amounted to 51.4 °C. The folding enthalpy in data set [2] is -20.2 kcal/mol.

GCGTCGCTACGC ((((....)))): the Tm in data set [1] stood at 55.2 °C. Also, in data set [2], the folding enthalpy was -13.7 kcal/mol.

For the sequence GCGTCGTACGC ((((...)))), the Tm in data set [1] came to 65.6 °C. Also, the folding enthalpy in data set [2] is -18.3 kcal/mol.

These data come from the array DNA melting data of Ke et al. (doi:10.1101/2024.01.08.574731).
